# Measured values as given in ChEMBL document CHEMBL2375313, “Synthesis, in vitro antitumor evaluation and DNA-binding study of novel tetrahydroquinolines and some derived tricyclic and tetracyclic ring systems” (Eur J Med Chem, 2013).
# The source made the active and inactive calls. No cut-off for these calls is given here.
# Assays:
# HOP-92 = experiment: Cytotoxicity against human HOP92 cells assessed as growth inhibition at 10 uM after 48 hrs by sulphorhodamine B assay; assay type: functional; settings: HOP-92, 48 h, read-out: GI
# How it was run: (§1)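 NCI-60 one-dose screen per the NCI Drug Evaluation Branch protocol. Cells given a single 10 µM concentration with 48 h continuous exposure. Growth estimated by sulphorhodamine B protein assay. Result expressed as percentage growth inhibition relative to untreated growth.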
# NCI-H23 = experiment: Cytotoxicity against human NCI-H23 cells assessed as growth inhibition at 10 uM after 48 hrs by sulphorhodamine B assay; assay type: functional; settings: NCI-H23, 48 h, read-out: GI; how it was run: as §1
# [1] = Cytotoxicity against human EKVX cells assessed as growth inhibition at 10 uM after 48 hrs by sulphorhodamine B assay; assay type: functional; settings: read-out: GI; how it was run: as §1
# A549 = experiment: Cytotoxicity against human A549 cells assessed as growth inhibition at 10 uM after 48 hrs by sulphorhodamine B assay; assay type: functional; settings: A549, 48 h, read-out: GI; how it was run: as §1
# [2] = Displacement of methyl green from DNA (unknown origin) after 24 hrs
# How it was run: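 DNA-methyl green complex was stirred in 0.05 M Tris-HCl pH 7.5 with 7.5 mmol MgSO4 at 37 °C for 24 h. Compound was dried down from EtOH in tubes and the DNA-methyl green solution added. A630 was read initially and after 24 h dark incubation at room temperature, corrected and normalized to untreated complex. IC50 is the concentration giving a 50% absorbance decrease; mean ± SD, n = 6.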
# [3] = Binding affinity to DNA (unknown origin) at 5 mg/mL by RP-TLC plate analysis
# How it was run: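 Reversed-phase C18 TLC plates pre-developed in methanol/water 8:2. Compound spotted at origin (5 mg/mL in methanol), then DNA (1 mg/mL in water/methanol 8:2) applied at the same spot. Plates developed in the same eluent; DNA located by anisaldehyde spray (blue). Ethidium bromide as positive control.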
# NCI/ADR-RES = experiment: Cytotoxicity against human NCI/ADR-RES cells assessed as growth inhibition at 10 uM after 48 hrs by sulphorhodamine B assay; assay type: functional; settings: read-out: GI; how it was run: as §1
# SNB-75 = experiment: Cytotoxicity against human SNB75 cells assessed as growth inhibition at 10 uM after 48 hrs by sulphorhodamine B assay; assay type: functional; settings: SNB-75, 48 h, read-out: GI; how it was run: as §1
# U-251 = experiment: Cytotoxicity against human U251 cells assessed as growth inhibition at 10 uM after 48 hrs by sulphorhodamine B assay; assay type: functional; settings: U-251, 48 h, read-out: GI; how it was run: as §1
# SNB-19 = experiment: Cytotoxicity against human SNB19 cells assessed as growth inhibition at 10 uM after 48 hrs by sulphorhodamine B assay; assay type: functional; settings: SNB-19, 48 h, read-out: GI; how it was run: as §1
# SF-295 = experiment: Cytotoxicity against human SF295 cells assessed as growth inhibition at 10 uM after 48 hrs by sulphorhodamine B assay; assay type: functional; settings: SF-295, 48 h, read-out: GI; how it was run: as §1
# DU-145 = experiment: Cytotoxicity against human DU145 cells assessed as growth inhibition at 10 uM after 48 hrs by sulphorhodamine B assay; assay type: functional; settings: DU-145, 48 h, read-out: GI; how it was run: as §1
# SF-268 = experiment: Cytotoxicity against human SF268 cells assessed as growth inhibition at 10 uM after 48 hrs by sulphorhodamine B assay; assay type: functional; settings: SF-268, 48 h, read-out: GI; how it was run: as §1
# PC-3 = experiment: Cytotoxicity against human PC3 cells assessed as growth inhibition at 10 uM after 48 hrs by sulphorhodamine B assay; assay type: functional; settings: PC-3, 48 h, read-out: GI; how it was run: as §1
# UACC-62 = experiment: Cytotoxicity against human UACC62 cells assessed as growth inhibition at 10 uM after 48 hrs by sulphorhodamine B assay; assay type: functional; settings: UACC-62, 48 h, read-out: GI; how it was run: as §1
# SK-MEL-2 = experiment: Cytotoxicity against human SK-MEL-2 cells assessed as growth inhibition at 10 uM after 48 hrs by sulphorhodamine B assay; assay type: functional; settings: SK-MEL-2, 48 h, read-out: GI; how it was run: as §1
# SK-MEL-5 = experiment: Cytotoxicity against human SK-MEL-5 cells assessed as growth inhibition at 10 uM after 48 hrs by sulphorhodamine B assay; assay type: functional; settings: SK-MEL-5, 48 h, read-out: GI; how it was run: as §1
# M14 = experiment: Cytotoxicity against human M14 cells assessed as growth inhibition at 10 uM after 48 hrs by sulphorhodamine B assay; assay type: functional; settings: M14, 48 h, read-out: GI; how it was run: as §1
# LOX IMVI = experiment: Cytotoxicity against human LOXIMVI cells assessed as growth inhibition at 10 uM after 48 hrs by sulphorhodamine B assay; assay type: functional; settings: read-out: GI; how it was run: as §1
# UO-31 = experiment: Cytotoxicity against human UO31 cells assessed as growth inhibition at 10 uM after 48 hrs by sulphorhodamine B assay; assay type: functional; settings: UO-31, 48 h, read-out: GI; how it was run: as §1
# CAKI-1 = experiment: Cytotoxicity against human Caki1 cells assessed as growth inhibition at 10 uM after 48 hrs by sulphorhodamine B assay; assay type: functional; settings: CAKI-1, 48 h, read-out: GI; how it was run: as §1
# RXF 393 = experiment: Cytotoxicity against human RXF393 cells assessed as growth inhibition at 10 uM after 48 hrs by sulphorhodamine B assay; assay type: functional; settings: RXF 393, 48 h, read-out: GI; how it was run: as §1
# ACHN = experiment: Cytotoxicity against human ACHN cells assessed as growth inhibition at 10 uM after 48 hrs by sulphorhodamine B assay; assay type: functional; settings: read-out: GI; how it was run: as §1
# SR = experiment: Cytotoxicity against human SR cells assessed as growth inhibition at 10 uM after 48 hrs by sulphorhodamine B assay; assay type: functional; settings: read-out: GI; how it was run: as §1
# A498 = experiment: Cytotoxicity against human A498 cells assessed as growth inhibition at 10 uM after 48 hrs by sulphorhodamine B assay; assay type: functional; settings: A498, 48 h, read-out: GI; how it was run: as §1
# RPMI-8226 = experiment: Cytotoxicity against human RPMI8226 cells assessed as growth inhibition at 10 uM after 48 hrs by sulphorhodamine B assay; assay type: functional; settings: RPMI-8226, 48 h, read-out: GI; how it was run: as §1
# MOLT-4 = experiment: Cytotoxicity against human MOLT4 cells assessed as growth inhibition at 10 uM after 48 hrs by sulphorhodamine B assay; assay type: functional; settings: MOLT-4, 48 h, read-out: GI; how it was run: as §1
# K562 = experiment: Cytotoxicity against human K562 cells assessed as growth inhibition at 10 uM after 48 hrs by sulphorhodamine B assay; assay type: functional; settings: K562, 48 h, read-out: GI; how it was run: as §1
# HL-60(TB) = experiment: Cytotoxicity against human HL-60(TB) cells assessed as growth inhibition at 10 uM after 48 hrs by sulphorhodamine B assay; assay type: functional; settings: HL-60, 48 h, read-out: GI
# How it was run: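 NCI-60 one-dose primary screen run to the Drug Evaluation Branch protocol. Cells are exposed to a single 10 µM concentration for 48 h continuously, and growth is read by SRB protein assay. Data are reported as percent growth of treated cells, expressed as % growth inhibition.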
# SK-OV-3 = experiment: Cytotoxicity against human SKOV3 cells assessed as growth inhibition at 10 uM after 48 hrs by sulphorhodamine B assay; assay type: functional; settings: SK-OV-3, 48 h, read-out: GI; how it was run: as §1
# CCRF-CEM = experiment: Cytotoxicity against human CCRF-CEM cells assessed as growth inhibition at 10 uM after 48 hrs by sulphorhodamine B assay; assay type: functional; settings: read-out: GI; how it was run: as §1
# OVCAR-5 = experiment: Cytotoxicity against human OVCAR5 cells assessed as growth inhibition at 10 uM after 48 hrs by sulphorhodamine B assay; assay type: functional; settings: OVCAR-5, 48 h, read-out: GI; how it was run: as §1
# OVCAR-4 = experiment: Cytotoxicity against human OVCAR4 cells assessed as growth inhibition at 10 uM after 48 hrs by sulphorhodamine B assay; assay type: functional; settings: OVCAR-4, 48 h, read-out: GI; how it was run: as §1
# IGROV-1 = experiment: Cytotoxicity against human IGROV1 cells assessed as growth inhibition at 10 uM after 48 hrs by sulphorhodamine B assay; assay type: functional; settings: IGROV-1, 48 h, read-out: GI; how it was run: as §1
# T47D = experiment: Cytotoxicity against human T47D cells assessed as growth inhibition at 10 uM after 48 hrs by sulphorhodamine B assay; assay type: functional; settings: read-out: GI; how it was run: as §1
# Hs-578T = experiment: Cytotoxicity against human Hs578T cells assessed as growth inhibition at 10 uM after 48 hrs by sulphorhodamine B assay; assay type: functional; settings: read-out: GI; how it was run: as §1
# NCI-H522 = experiment: Cytotoxicity against human NCI-H522 cells assessed as growth inhibition at 10 uM after 48 hrs by sulphorhodamine B assay; assay type: functional; settings: NCI-H522, 48 h, read-out: GI; how it was run: as §1
# HT-29 = experiment: Cytotoxicity against human HT-29 cells assessed as growth inhibition at 10 uM after 48 hrs by sulphorhodamine B assay; assay type: functional; settings: HT-29, 48 h, read-out: GI; how it was run: as §1
# MCF7 = experiment: Cytotoxicity against human MCF7 cells assessed as growth inhibition at 10 uM after 48 hrs by sulphorhodamine B assay; assay type: functional; settings: MCF7, 48 h, read-out: GI; how it was run: as §1
# MDA-MB-435 = experiment: Cytotoxicity against human MDA-MB-435 cells assessed as growth inhibition at 10 uM after 48 hrs by sulphorhodamine B assay; assay type: functional; settings: MDA-MB-435, 48 h, read-out: GI; how it was run: as §1
# HCT-15 = experiment: Cytotoxicity against human HCT15 cells assessed as growth inhibition at 10 uM after 48 hrs by sulphorhodamine B assay; assay type: functional; settings: HCT-15, 48 h, read-out: GI; how it was run: as §1
# HCT-116 = experiment: Cytotoxicity against human HCT116 cells assessed as growth inhibition at 10 uM after 48 hrs by sulphorhodamine B assay; assay type: functional; settings: HCT-116, 48 h, read-out: GI; how it was run: as §1
compound,measurement,setting,value
CC1CCCc2c1nc1[nH]c(=S)nc(N)c1c2-c1ccc(Cl)cc1 (centres undefined),inhibition of growth at 10 µM,HOP-92,< 10%
same,inhibition of growth at 10 µM,NCI-H23,10.1%
same,inhibition of growth at 10 µM,[1],14.5%
same,inhibition of growth at 10 µM,A549,< 10%
same,IC50,[2],0.151 µg/mL
same,Activity,[3],Active
same,inhibition of growth at 10 µM,NCI/ADR-RES,< 10%
same,inhibition of growth at 10 µM,SNB-75,10.2%
same,inhibition of growth at 10 µM,U-251,< 10%
same,inhibition of growth at 10 µM,SNB-19,10%
same,inhibition of growth at 10 µM,SF-295,< 10%
same,inhibition of growth at 10 µM,DU-145,< 10%
same,inhibition of growth at 10 µM,SF-268,18.8%
same,inhibition of growth at 10 µM,PC-3,56.7%
same,inhibition of growth at 10 µM,UACC-62,15.8%
same,inhibition of growth at 10 µM,SK-MEL-2,11.4%
same,inhibition of growth at 10 µM,SK-MEL-5,10.3%
same,inhibition of growth at 10 µM,M14,< 10%
same,inhibition of growth at 10 µM,LOX IMVI,< 10%
same,inhibition of growth at 10 µM,UO-31,< 10%
same,inhibition of growth at 10 µM,CAKI-1,31.3%
same,inhibition of growth at 10 µM,RXF 393,< 10%
same,inhibition of growth at 10 µM,ACHN,< 10%
same,inhibition of growth at 10 µM,SR,25.8%
same,inhibition of growth at 10 µM,A498,11.5%
same,inhibition of growth at 10 µM,RPMI-8226,37%
same,inhibition of growth at 10 µM,MOLT-4,26.2%
same,inhibition of growth at 10 µM,K562,15%
same,inhibition of growth at 10 µM,HL-60(TB),10%
same,inhibition of growth at 10 µM,SK-OV-3,< 10%
same,inhibition of growth at 10 µM,CCRF-CEM,28.8%
same,inhibition of growth at 10 µM,OVCAR-5,< 10%
same,inhibition of growth at 10 µM,OVCAR-4,< 10%
same,inhibition of growth at 10 µM,IGROV-1,10%
same,inhibition of growth at 10 µM,T47D,15.2%
same,inhibition of growth at 10 µM,Hs-578T,< 10%
same,inhibition of growth at 10 µM,NCI-H522,10%
same,inhibition of growth at 10 µM,HT-29,< 10%
same,inhibition of growth at 10 µM,MCF7,10.4%
same,inhibition of growth at 10 µM,MDA-MB-435,< 10%
same,inhibition of growth at 10 µM,HCT-15,14.3%
same,inhibition of growth at 10 µM,HCT-116,10.5%
CC[n+]1c(-c2ccccc2)c2cc(N)ccc2c2ccc(N)cc21.[Br-] [HOMIDIUM BROMIDE],IC50,[2],0.004 µg/mL
same,Activity,[3],Active
